Measured values from ChEMBL document CHEMBL1275480, “Role of global regulators and nucleotide metabolism in antibiotic tolerance in Escherichia coli” (2008).

Assays:
[1] = test system: Escherichia coli; test: Antimicrobial activity against dksA deficient Escherichia coli K-12 BW-25113 assessed as decrease in persistence at 100 ug/ml after 3 hrs by time kill analysis; format: functional, K-12 BW25113
Summary of the method: (§1)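 Keio single-gene deletion strains of E. coli K-12 BW25113 and the parent strain. Cultures: 1 ml LB overnight at 37°C with aeration, then diluted 1:100 into MOPS minimal medium (0.1% succinate, 0.05% Casamino Acids) and grown 5 h to exponential phase (~2 × 10^8 CFU/ml). Challenged 3 h with ciprofloxacin 1 μg/ml, streptomycin 10 μg/ml or ampicillin 100 μg/ml. Samples taken before and after, diluted, spot-plated on LB agar for CFU. Triplicate, standard deviations.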

[2] = test system: Escherichia coli; test: Antimicrobial activity against dnaK deficient Escherichia coli K-12 BW-25113 assessed as decrease in persistence at 100 ug/ml after 3 hrs by time kill analysis; format: functional, K-12 BW25113; summary of the method: as §1
[3] = test system: Escherichia coli; test: Antimicrobial activity against dnaJ deficient Escherichia coli K-12 BW-25113 assessed as decrease in persistence at 100 ug/ml after 3 hrs by time kill analysis; format: functional, K-12 BW25113; summary of the method: as §1
[4] = test system: Escherichia coli; test: Antimicrobial activity against ygfA deficient Escherichia coli K-12 BW-25113 assessed as decrease in persistence at 100 ug/ml after 3 hrs by time kill analysis; format: functional, K-12 BW25113; summary of the method: as §1
[5] = test system: Escherichia coli; test: Antimicrobial activity against apaH deficient Escherichia coli K-12 BW-25113 assessed as survival rate at 10 ug/ml after 6 hrs by time kill analysis
[6] = test system: Escherichia coli; test: Antimicrobial activity against Escherichia coli K-12 BW-25113 assessed as survival rate at 10 ug/ml after 6 hrs by time kill analysis
[7] = test system: Escherichia coli; test: Antimicrobial activity against surA deficient Escherichia coli K-12 BW-25113 assessed as survival rate at 10 ug/ml after 6 hrs by time kill analysis
[8] = test system: Escherichia coli; test: Antimicrobial activity against dnaJ deficient Escherichia coli K-12 BW-25113 assessed as decrease in persistence at 10 ug/ml after 3 hrs by time kill analysis; format: functional, K-12 BW25113; summary of the method: as §1
[9] = test system: Escherichia coli; test: Antimicrobial activity against dksA deficient Escherichia coli K-12 BW-25113 assessed as decrease in persistence at 10 ug/ml after 3 hrs by time kill analysis relative to wild type; format: functional, K-12 BW25113; summary of the method: as §1
[10] = test system: Escherichia coli; test: Antimicrobial activity against yigB deficient Escherichia coli K-12 BW-25113 assessed as decrease in persistence at 10 ug/ml after 3 hrs by time kill analysis relative to wild type; format: functional, K-12 BW25113; summary of the method: as §1
[11] = test system: Escherichia coli; test: Antimicrobial activity against ygfA deficient Escherichia coli K-12 BW-25113 assessed as decrease in persistence at 10 ug/ml after 3 hrs by time kill analysis relative to wild type; format: functional, K-12 BW25113; summary of the method: as §1
[12] = test system: Escherichia coli; test: Antimicrobial activity against dnaK deficient Escherichia coli K-12 BW-25113 assessed as decrease in persistence at 10 ug/ml after 3 hrs by time kill analysis; format: functional, K-12 BW25113; summary of the method: as §1

CC1(C)S[C@@H]2[C@H](NC(=O)[C@H](N)c3ccccc3)C(=O)N2[C@H]1C(=O)O [AMPICILLIN]
fold change (FC) [1]: 40 | fold change (FC) [2]: 13 | fold change (FC) [3]: 46 | fold change (FC) [4]: 82

CC1COc2c(N3CCN(C)CC3)c(F)cc3c(=O)c(C(=O)O)cn1c23 (configuration not stated) [OFLOXACIN]
Activity [5]: 1.7% | Activity [6]: 1.3% | Activity [7]: 3.3%

CN[C@@H]1[C@H](O[C@H]2[C@H](O[C@H]3[C@H](O)[C@@H](O)[C@H](N=C(N)N)[C@@H](O)[C@@H]3N=C(N)N)O[C@@H](C)[C@]2(O)C=O)O[C@@H](CO)[C@H](O)[C@H]1O [STREPTOMYCIN]
fold change (FC) [8]: 87 | fold change (FC) [9]: 6 | fold change (FC) [10]: 10 | fold change (FC) [11]: 3 | fold change (FC) [12]: 66
